Results reported in ChEMBL document CHEMBL3351319, “Synthesis, biological evaluation and 3D-QSAR study of novel 4,5-dihydro-1H-pyrazole thiazole derivatives as BRAF(V⁶⁰⁰E) inhibitors” (Bioorg Med Chem, 2015).

Columns and labels:
[1] = Antiproliferative activity against human WM266.4 cells after 48 hrs by MTT assay; type: functional, cell-based; details: WM 266-4, 48 h
Method in brief: (§1)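 Cells grown to log phase in RPMI 1640 with 10% FBS, seeded at 2 × 10^4 cells/mL and left 24 h at 37 °C, 5% CO2. Compounds added at pre-set concentrations, sorafenib as positive control, 48 h exposure. MTT (2.5 mg/mL in PBS) added for 4 h, then SDS-isobutanol-HCl extraction overnight at 37 °C. OD read at 570 nm. Three replicate wells per concentration, each assay run at least three times.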

MCF7 [2] = experiment: Antiproliferative activity against human MCF7 cells after 48 hrs by MTT assay; type: functional, cell-based; details: MCF7, 48 h; method in brief: as §1
[3] = Inhibition of full-length GST-tagged mouse BRAF V600E mutant using MEK1 as substrate preincubated for 1 hr
Method in brief: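 Mouse full-length GST-tagged BRAF V600E (7.5 ng) pre-incubated 1 h at room temperature with compound in assay dilution buffer. Reaction started by adding 200 ng His-tagged full-length human MEK1, 200 µM ATP (0.8 µCi hot ATP) and 30 mM MgCl2, then run 25 min at room temperature. Quenched with LDS buffer and heated 5 min at 70 °C. Products separated on 4-12% gel, which was dried and read on a phosphor screen. No-enzyme and no-inhibitor controls included, triplicate.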

MCF7 [4] = experiment: Induction of apoptosis in human MCF7 cells assessed as early apoptotic cells at 1 uM after 48 hrs using annexin V-FITC/PI by flow cytometry (reference value: 3.52 %); type: functional
MCF7 [5] = experiment: Induction of apoptosis in human MCF7 cells assessed as viable cells at 3 uM after 48 hrs using annexin V-FITC/PI by flow cytometry (reference value: 91.07 %); type: functional; details: MCF7, 48 h, read-out: Activity
WM 266-4 [6] = experiment: Induction of apoptosis in human WM266.4 cells assessed as viable cells at 1 uM after 48 hrs using annexin V-FITC/PI by flow cytometry (reference value: 86.39 %); type: functional; details: WM 266-4, 48 h, read-out: Activity
MCF7 [7] = experiment: Induction of apoptosis in human MCF7 cells assessed as necrotic cells at 1 uM after 48 hrs using annexin V-FITC/PI by flow cytometry (reference value: 0.29 %); type: functional
MCF7 [8] = experiment: Induction of apoptosis in human MCF7 cells assessed as viable cells at 1 uM after 48 hrs using annexin V-FITC/PI by flow cytometry (reference value: 91.07 %); type: functional; details: MCF7, 48 h, read-out: Activity
WM 266-4 [9] = experiment: Induction of apoptosis in human WM266.4 cells assessed as early apoptotic cells at 1 uM after 48 hrs using annexin V-FITC/PI by flow cytometry (reference value: 5.79 %); type: functional
WM 266-4 [10] = experiment: Induction of apoptosis in human WM266.4 cells assessed as viable cells at 3 uM after 48 hrs using annexin V-FITC/PI by flow cytometry (reference value: 86.39 %); type: functional; details: WM 266-4, 48 h, read-out: Activity
MCF7 [11] = experiment: Induction of apoptosis in human MCF7 cells assessed as necrotic cells at 3 uM after 48 hrs using annexin V-FITC/PI by flow cytometry (reference value: 0.29 %); type: functional
WM 266-4 [12] = experiment: Induction of apoptosis in human WM266.4 cells assessed as necrotic cells at 3 uM after 48 hrs using annexin V-FITC/PI by flow cytometry (reference value: 1.26 %); type: functional
WM 266-4 [13] = experiment: Induction of apoptosis in human WM266.4 cells assessed as late apoptotic cells at 1 uM after 48 hrs using annexin V-FITC/PI by flow cytometry (reference value: 6.56 %); type: functional
MCF7 [14] = experiment: Induction of apoptosis in human MCF7 cells assessed as early apoptotic cells at 3 uM after 48 hrs using annexin V-FITC/PI by flow cytometry (reference value: 3.52 %); type: functional
WM 266-4 [15] = experiment: Induction of apoptosis in human WM266.4 cells assessed as early apoptotic cells at 3 uM after 48 hrs using annexin V-FITC/PI by flow cytometry (reference value: 5.79 %); type: functional
WM 266-4 [16] = experiment: Induction of apoptosis in human WM266.4 cells assessed as necrotic cells at 1 uM after 48 hrs using annexin V-FITC/PI by flow cytometry (reference value: 1.26 %); type: functional
WM 266-4 [17] = experiment: Induction of apoptosis in human WM266.4 cells assessed as late apoptotic cells at 3 uM after 48 hrs using annexin V-FITC/PI by flow cytometry (reference value: 6.56 %); type: functional
MCF7 [18] = experiment: Induction of apoptosis in human MCF7 cells assessed as late apoptotic cells at 3 uM after 48 hrs using annexin V-FITC/PI by flow cytometry (reference value: 5.12 %); type: functional
MCF7 [19] = experiment: Induction of apoptosis in human MCF7 cells assessed as late apoptotic cells at 1 uM after 48 hrs using annexin V-FITC/PI by flow cytometry (reference value: 5.12 %); type: functional

Row | SMILES | IC50 [1] [µM] | IC50 (MCF7 [2]) [µM] | IC50 [3] [µM] | other results
1 | COc1ccc(-c2csc(N3N=C(c4ccc(F)cc4)CC3c3cccs3)n2)cc1 (centres undefined) | 4.42 | 14.2 | 5.12 | 
2 | Fc1ccc(C2=NN(c3nc(-c4ccc(Br)cc4)cs3)C(c3cccs3)C2)cc1 (centres undefined) | 0.22 | 8.28 | 1.86 | 
3 | COc1ccc(-c2csc(N3N=C(c4ccc(C)cc4)CC3c3cccs3)n2)cc1 (centres undefined) | 3.77 | 4.77 | 0.11 | 
4 | COc1ccc(-c2csc(N3N=C(c4ccc(Br)cc4)CC3c3cccs3)n2)cc1 (centres undefined) | 2.01 | 0.68 | 0.08 | 
5 | Cc1ccc(C2=NN(c3nc(-c4ccc(Br)cc4)cs3)C(c3cccs3)C2)cc1 (centres undefined) | 18.4 | 2.01 | 0.56 | 
6 | FC(F)(F)c1ccc(-c2csc(N3N=C(c4ccc(Cl)cc4)CC3c3cccs3)n2)cc1 (centres undefined) | 0.12 | 0.16 | 0.05 | Activity (MCF7 [4]): 39.15%; viability at 3 µM (MCF7 [5]): 19.8%; viability at 1 µM (WM 266-4 [6]): 68.2%; Activity (MCF7 [7]): 1.2%; viability at 1 µM (MCF7 [8]): 32.4%; Activity (WM 266-4 [9]): 14.13%; viability at 3 µM (WM 266-4 [10]): 11%; Activity (MCF7 [11]): 3.54%; Activity (WM 266-4 [12]): 3.54%; Activity (WM 266-4 [13]): 17.54%; Activity (MCF7 [14]): 43.69%; Activity (WM 266-4 [15]): 47.19%; Activity (WM 266-4 [16]): 0.09%; Activity (WM 266-4 [17]): 38.25%; Activity (MCF7 [18]): 33.01%; Activity (MCF7 [19]): 27.25%
7 | FC(F)(F)c1ccc(-c2csc(N3N=C(c4ccc(Br)cc4)CC3c3cccs3)n2)cc1 (centres undefined) | 27.4 | 7.81 | 2.09 | 
8 | Fc1ccc(C2=NN(c3nc(-c4ccccc4)cs3)C(c3cccs3)C2)cc1 (centres undefined) | 0.17 | 2.34 | 0.67 | 
9 | Fc1ccc(C2=NN(c3nc(-c4ccc(C(F)(F)F)cc4)cs3)C(c3cccs3)C2)cc1 (centres undefined) | 5.12 | 1.33 | 1.01 | 
10 | Cc1ccc(C2=NN(c3nc(-c4ccc(C(F)(F)F)cc4)cs3)C(c3cccs3)C2)cc1 (centres undefined) | 2.11 | 31.5 | 6.18 | 
11 | COc1ccc(C2=NN(c3nc(-c4ccc(C(F)(F)F)cc4)cs3)C(c3cccs3)C2)cc1 (centres undefined) | 8.11 | 45.7 | 10.9 | 
12 | Brc1ccc(C2=NN(c3nc(-c4ccc(Br)cc4)cs3)C(c3cccs3)C2)cc1 (centres undefined) | 13 | 28.3 | 8.87 | 
13 | Brc1ccc(C2=NN(c3nc(-c4ccccc4)cs3)C(c3cccs3)C2)cc1 (centres undefined) | 1.87 | 6.79 | 2.19 | 
14 | COc1ccc(C2=NN(c3nc(-c4ccc(Br)cc4)cs3)C(c3cccs3)C2)cc1 (centres undefined) | 5.87 | 21.2 | 4.01 | 
15 | Cc1ccc(C2=NN(c3nc(-c4ccccc4)cs3)C(c3cccs3)C2)cc1 (centres undefined) | 7.52 | 18.6 | 3.88 | 
16 | Clc1ccc(C2=NN(c3nc(-c4ccc(Br)cc4)cs3)C(c3cccs3)C2)cc1 (centres undefined) | 1.45 | 14.7 | 4.78 | 
17 | CNC(=O)c1cc(Oc2ccc(NC(=O)Nc3ccc(Cl)c(C(F)(F)F)c3)cc2)ccn1 [SORAFENIB] | 0.06 | 0.19 | 0.03 | 
18 | COc1ccc(-c2csc(N3N=C(c4ccc(Cl)cc4)CC3c3cccs3)n2)cc1 (centres undefined) | 1.31 | 2.48 | 0.19 | 
19 | COc1ccc(C2=NN(c3nc(-c4ccc(OC)cc4)cs3)C(c3cccs3)C2)cc1 (centres undefined) | 31.6 | 16.2 | 5.23 | 
20 | COc1ccc(C2=NN(c3nc(-c4ccccc4)cs3)C(c3cccs3)C2)cc1 (centres undefined) | 2.12 | 9.01 | 1.11 | 
21 | Clc1ccc(C2=NN(c3nc(-c4ccccc4)cs3)C(c3cccs3)C2)cc1 (centres undefined) | 2.19 | 0.19 | 0.09 | 
